# Test results: ChEMBL document CHEMBL1154824, “Synthesis and biological activity of derivatives of the marine quinone avarone” (Eur J Med Chem, 2010)
# Active and inactive are the calls of the source. The calls are words filed in the database; no cut-off is given here.
# Assays:
# HeLa = test: Cytotoxicity against human HeLa cells assessed as decrease in total cellular protein by kenacid blue R binding method; format: functional, cell-based
# [1] = Cytotoxicity against human Fem-X cells assessed as decrease in total cellular protein by kenacid blue R binding method; format: functional, cell-based
# K562 [2] = test: Cytotoxicity against human K562 cells by MTT assay; format: functional, cell-based
# CCRF-CEM = test: Cytotoxicity against human CCRF-CEM cells after 48 hrs by sulforhodamine B assay; format: functional
# Outline: (§1)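 Tested at NIH-NCI against the 60 human tumor cell line panel. Each line was exposed to at least five concentrations for 48 h. Growth and survival were read by the sulforhodamine test.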
# K562 [3] = test: Cytotoxicity against human K562 cells after 48 hrs by sulforhodamine B assay; format: functional; conditions: K562, 48 h; outline: as §1
# MOLT-4 = test: Cytotoxicity against human MOLT4 cells after 48 hrs by sulforhodamine B assay; format: functional; conditions: MOLT-4, 48 h; outline: as §1
# RPMI-8226 = test: Cytotoxicity against human RPMI8226 cells after 48 hrs by sulforhodamine B assay; format: functional; conditions: RPMI-8226, 48 h; outline: as §1
# HOP-92 = test: Cytotoxicity against human HOP92 cells after 48 hrs by sulforhodamine B assay; format: functional; conditions: HOP-92, 48 h; outline: as §1
# NCI-H23 = test: Cytotoxicity against human NCI-H23 cells after 48 hrs by sulforhodamine B assay; format: functional; conditions: NCI-H23, 48 h; outline: as §1
# LOX IMVI = test: Cytotoxicity against human LOXIMVI cells after 48 hrs by sulforhodamine B assay; format: functional; outline: as §1
# SK-MEL-2 = test: Cytotoxicity against human SK-MEL-2 cells after 48 hrs by sulforhodamine B assay; format: functional; conditions: SK-MEL-2, 48 h; outline: as §1
# IGROV-1 = test: Cytotoxicity against human IGROV1 cells after 48 hrs by sulforhodamine B assay; format: functional; conditions: IGROV-1, 48 h; outline: as §1
# RXF 393 = test: Cytotoxicity against human RXF393 cells after 48 hrs by sulforhodamine B assay; format: functional; conditions: RXF 393, 48 h; outline: as §1
# MCF7 = test: Cytotoxicity against human MCF7 cells after 48 hrs by sulforhodamine B assay; format: functional; conditions: MCF7, 48 h; outline: as §1
# MDA-MB-435 = test: Cytotoxicity against human MDA-MB-435 cells after 48 hrs by sulforhodamine B assay; format: functional; conditions: MDA-MB-435, 48 h; outline: as §1
# T47D = test: Cytotoxicity against human T47D cells after 48 hrs by sulforhodamine B assay; format: functional; outline: as §1
# [4] = Cytotoxicity against human colon cancer cells after 48 hrs by sulforhodamine B assay; format: functional; conditions: Cancer cell lines; outline: as §1
# [5] = Cytotoxicity against human CNS cancer cells after 48 hrs by sulforhodamine B assay; format: functional; conditions: Cancer cell lines; outline: as §1
# [6] = Cytotoxicity against human prostate cancer cells after 48 hrs by sulforhodamine B assay; format: functional; conditions: Cancer cell lines; outline: as §1
# Staphylococcus aureus = test: Antibacterial activity against Staphylococcus aureus ATCC 25923 by serial dilution method; format: functional
# Escherichia coli = test: Antibacterial activity against Escherichia coli ATCC 35218 by serial dilution method; format: functional
# Artemia salina = test: Toxicity against freshly hatched nauplii of brine shrimp after 24 hrs; format: organism-based; conditions: in vivo
# PBMC [7] = test: Cytotoxicity against human PBMC cells by MTT assay; format: cell-based
# PBMC [8] = test: Cytotoxicity against human phytohemagglutininin-stimulated PBMC cells assessed as growth inhibition by MTT assay; format: cell-based
# [9] = tested on: Human immunodeficiency virus; test: Antiviral activity against HIV infected in human T4 lymphocytes assessed as protection from HIV-induced cytopathogenicity at 2 uM; format: functional
# [10] = Cytotoxicity against human T4 lymphocytes
smiles,measurement,setting,value
CC1=CCC[C@H]2[C@](C)(CC3=CC(=O)C4=C(SCCS4)C3=O)[C@@H](C)CC[C@]12C,IC50,HeLa,> 100 µM
same,IC50,[1],75 µM
same,IC50,K562 [2],91 µM
same,GI50,CCRF-CEM,11 µM
same,GI50,K562 [3],20 µM
same,GI50,MOLT-4,21.4 µM
same,GI50,RPMI-8226,14.1 µM
same,GI50,HOP-92,31.6 µM
same,GI50,NCI-H23,13.2 µM
same,GI50,LOX IMVI,11.2 µM
same,GI50,SK-MEL-2,1.7 µM
same,GI50,IGROV-1,32.4 µM
same,GI50,RXF 393,18.6 µM
same,GI50,MCF7,20.4 µM
same,GI50,MDA-MB-435,8.13 µM
same,GI50,T47D,> 100 µM
same,GI50,[4],> 10 µM
same,GI50,[5],> 10 µM
same,GI50,[6],> 10 µM
same,MIC,Staphylococcus aureus,inactive
same,MIC,Escherichia coli,100 µg/mL
same,LC50,Artemia salina,2045 ppm
CC1=CCC[C@H]2[C@](C)(CC3=CC(=O)C(SC(C)(C)C)=CC3=O)[C@@H](C)CC[C@]12C,IC50,HeLa,37 µM
same,IC50,[1],38 µM
same,IC50,K562 [2],25.7 µM
same,IC50,PBMC [7],21.7 µM
same,IC50,PBMC [8],20.8 µM
same,MIC,Staphylococcus aureus,50 µg/mL
same,MIC,Escherichia coli,inactive
same,LC50,Artemia salina,0.89 ppm
CCCCSC1=CC(=O)C(C[C@]2(C)[C@@H](C)CC[C@]3(C)C(C)=CCC[C@@H]23)=CC1=O,IC50,HeLa,25.1 µM
same,IC50,[1],24.4 µM
same,IC50,K562 [2],12.5 µM
same,MIC,Staphylococcus aureus,25 µg/mL
same,MIC,Escherichia coli,inactive
same,LC50,Artemia salina,0.92 ppm
CC1CCC[C@H]2[C@](C)(CC3=CC(=O)C(Cl)=CC3=O)[C@@H](C)CC[C@]12C (stereo not given in full),IC50,HeLa,34.1 µM
same,IC50,[1],32.2 µM
same,IC50,K562 [2],11.2 µM
same,MIC,Staphylococcus aureus,50 µg/mL
same,MIC,Escherichia coli,25 µg/mL
same,LC50,Artemia salina,0.65 ppm
CC1=CCC[C@H]2[C@](C)(CC3=CC(=O)C(Sc4ccccc4)=CC3=O)[C@@H](C)CC[C@]12C,IC50,HeLa,45 µM
same,IC50,[1],42.5 µM
same,IC50,K562 [2],15.2 µM
same,IC50,PBMC [7],9.9 µM
same,IC50,PBMC [8],11.2 µM
same,GI50,CCRF-CEM,3.89 µM
same,GI50,K562 [3],19.5 µM
same,GI50,MOLT-4,2.57 µM
same,GI50,RPMI-8226,20.4 µM
same,GI50,HOP-92,17 µM
same,GI50,NCI-H23,14.8 µM
same,GI50,LOX IMVI,13.5 µM
same,GI50,SK-MEL-2,20 µM
same,GI50,IGROV-1,16.2 µM
same,GI50,RXF 393,16.2 µM
same,GI50,MCF7,22.4 µM
same,GI50,MDA-MB-435,17 µM
same,GI50,T47D,20.4 µM
same,GI50,[4],> 10 µM
same,GI50,[5],> 10 µM
same,GI50,[6],> 10 µM
same,MIC,Staphylococcus aureus,12.5 µg/mL
same,MIC,Escherichia coli,inactive
same,Activity,[9],12.5%
same,Activity,[10],Toxic
same,LC50,Artemia salina,30.21 ppm
CCCSC1=CC(=O)C(C[C@]2(C)[C@@H](C)CC[C@]3(C)C(C)=CCC[C@@H]23)=CC1=O,IC50,HeLa,97 µM
same,IC50,[1],89.5 µM
same,IC50,K562 [2],45.5 µM
same,MIC,Staphylococcus aureus,50 µg/mL
same,MIC,Escherichia coli,inactive
same,LC50,Artemia salina,0.2 ppm
CC1=CCC[C@H]2[C@](C)(CC3=CC(=O)C(SCC(C)C)=CC3=O)[C@@H](C)CC[C@]12C,IC50,HeLa,98 µM
same,IC50,[1],89.5 µM
same,IC50,K562 [2],39 µM
same,GI50,CCRF-CEM,1.35 µM
same,GI50,K562 [3],4.47 µM
same,GI50,MOLT-4,2.29 µM
same,GI50,RPMI-8226,3.8 µM
same,GI50,HOP-92,4.79 µM
same,GI50,NCI-H23,5.5 µM
same,GI50,LOX IMVI,4.07 µM
same,GI50,SK-MEL-2,20.9 µM
same,GI50,IGROV-1,10 µM
same,GI50,RXF 393,6.76 µM
same,GI50,MCF7,7.24 µM
same,GI50,MDA-MB-435,15.5 µM
same,GI50,T47D,2.63 µM
same,GI50,[4],> 10 µM
same,GI50,[5],> 10 µM
same,GI50,[6],> 10 µM
same,MIC,Staphylococcus aureus,50 µg/mL
same,MIC,Escherichia coli,25 µg/mL
same,Activity,[9],28.5%
same,Activity,[10],Toxic
same,LC50,Artemia salina,0.17 ppm
CC1=CCC[C@H]2[C@](C)(CC3=CC(=O)C=C(Sc4ccccc4)C3=O)[C@@H](C)CC[C@]12C,IC50,HeLa,54.8 µM
same,IC50,[1],41.5 µM
same,IC50,K562 [2],17.4 µM
same,MIC,Staphylococcus aureus,12.5 µg/mL
same,MIC,Escherichia coli,inactive
same,LC50,Artemia salina,32.33 ppm
CC1=CCC[C@H]2[C@](C)(CC3=CC(=O)C=CC3=O)[C@@H](C)CC[C@]12C [AVARONE],IC50,HeLa,26.8 µM
same,IC50,[1],23.9 µM
same,IC50,K562 [2],4.9 µM
same,IC50,PBMC [7],4.8 µM
same,IC50,PBMC [8],4.5 µM
same,MIC,Staphylococcus aureus,6.25 µg/mL
same,MIC,Escherichia coli,25 µg/mL
same,LC50,Artemia salina,0.14 ppm
C[C@H]1c2cccc(O)c2C(=O)C2=C(O)[C@]3(O)C(=O)C(C(N)=O)=C(O)[C@@H](N(C)C)[C@@H]3[C@@H](O)[C@@H]21.O [DOXYCYCLINE],MIC,Staphylococcus aureus,4 µg/mL
same,MIC,Escherichia coli,2 µg/mL
CC1=CCC[C@H]2[C@](C)(Cc3cc(O)ccc3O)[C@@H](C)CC[C@]12C [AVAROL],IC50,HeLa,19.7 µM
same,IC50,[1],21.7 µM
same,IC50,K562 [2],7.3 µM
same,IC50,PBMC [7],3 µM
same,IC50,PBMC [8],3.2 µM
same,MIC,Staphylococcus aureus,12.5 µg/mL
same,MIC,Escherichia coli,inactive
same,LC50,Artemia salina,0.18 ppm
COC1=CC(=O)C=C(C[C@]2(C)[C@@H](C)CC[C@]3(C)C(C)=CCC[C@@H]23)C1=O,IC50,HeLa,13.3 µM
same,IC50,[1],9.8 µM
same,IC50,K562 [2],2.1 µM
same,IC50,PBMC [7],5.9 µM
same,IC50,PBMC [8],5.5 µM
same,MIC,Staphylococcus aureus,25 µg/mL
same,MIC,Escherichia coli,50 µg/mL
same,LC50,Artemia salina,0.02 ppm
CNC1=CC(=O)C(C[C@]2(C)[C@@H](C)CC[C@]3(C)C(C)=CCC[C@@H]23)=CC1=O,IC50,HeLa,12.6 µM
same,IC50,[1],2.4 µM
same,IC50,K562 [2],9.3 µM
same,IC50,PBMC [7],> 100 µM
same,IC50,PBMC [8],> 100 µM
same,MIC,Staphylococcus aureus,inactive
same,MIC,Escherichia coli,inactive
same,LC50,Artemia salina,0.34 ppm
CCCCCCCCSC1=CC(=O)C(C[C@]2(C)[C@@H](C)CC[C@]3(C)C(C)=CCC[C@@H]23)=CC1=O,IC50,HeLa,> 100 µM
same,IC50,[1],> 100 µM
same,IC50,K562 [2],> 100 µM
same,MIC,Staphylococcus aureus,inactive
same,MIC,Escherichia coli,25 µg/mL
same,LC50,Artemia salina,Not Active
CC1=CCC[C@H]2[C@](C)(CC3=CC(=O)C(SC(C)C)=CC3=O)[C@@H](C)CC[C@]12C,IC50,HeLa,67 µM
same,IC50,[1],86 µM
same,IC50,K562 [2],47.5 µM
same,MIC,Staphylococcus aureus,inactive
same,MIC,Escherichia coli,inactive
same,LC50,Artemia salina,0.44 ppm
